hERG protect: hERG rescue from dofetilide block, primary screen, cell-based, CHO-hERG, FluxOR thallium flux, dofetilide IC70; Voltage-gated inwardly rectifying potassium channel KCNH2 (Homo sapiens), Q12809; dofetilide IC70 present; activation (rescue from dofetilide block), less the hit threshold, % at 10 µM; 310,000 tested, 0.51% active; AID 1511, 2009;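 active means activation above the mean of controls blocked by dofetilide plus 5 SD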;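 further: thallium influx through hERG after potassium depolarization seen as dye fluorescence rise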
KCC2 mod: KCC2 cotransporter modulators, thallium flux, primary screen, cell-based, HEK293 KCC2, FluoZin-2 fluorescence, MLSMR; KCC2 cells, thallium flux FluoZin-2 fluorescence; B-score of Tl+ flux slope (higher = more flux/activation; lower = inhibition) at 10 µM; 190,000 tested, 2.2% active;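 active means thallium flux slope and its plate-corrected score both differing from the plate sample mean at a set confidence after two filtering rounds, in either direction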;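 further: slope of fluorescence scaled to starting intensity during 10 to 20 s after thallium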
KCNK3 inh: human KCNK3 channel inhibitors, primary screen, CHO cells, FluxOR thallium flux, B-score. Potassium channel subfamily K member 3 (Homo sapiens), O14649. FluxOR fluorescence; stronger effect = lower value. B-score at 10 µM. 340,000 tested, 0.84% active;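 active means B-score under library mean minus 4 SD, starting fluorescence ratio at most library mean plus 5 SD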;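 further: more negative B-score means stronger inhibition of thallium flux through KCNK3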
KCNK9 inh: KCNK9 potassium channel inhibitors, primary screen, HEK293 cells, thallium flux; 310,000 tested, 1.2% active; B-score at 10 µM; AID 488922, 2010; Potassium channel subfamily K member 9 (Homo sapiens), Q9NPC2; FluxOR thallium flux fluorescence; stronger effect = lower value;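 active means ratio B-score over 3 SD below the library mean, with starting fluorescence within 5 SD of its mean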;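 further: negative B-score means less thallium flux so channel inhibition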
Target sequence (Q9NPC2 whole entry, looked up): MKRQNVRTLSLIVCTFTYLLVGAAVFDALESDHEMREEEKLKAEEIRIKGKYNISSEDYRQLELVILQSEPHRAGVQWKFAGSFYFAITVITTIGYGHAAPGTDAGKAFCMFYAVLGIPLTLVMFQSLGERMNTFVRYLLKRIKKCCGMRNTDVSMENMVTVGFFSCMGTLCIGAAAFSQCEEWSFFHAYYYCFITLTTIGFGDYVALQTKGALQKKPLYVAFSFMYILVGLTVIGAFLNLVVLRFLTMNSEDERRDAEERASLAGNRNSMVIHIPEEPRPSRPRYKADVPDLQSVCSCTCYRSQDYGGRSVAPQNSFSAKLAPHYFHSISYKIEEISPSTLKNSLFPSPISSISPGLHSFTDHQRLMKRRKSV
KCNQ1 block: inhibitors of human KCNQ1 channel, primary screen, cell-based, thallium flux, high-throughput | CHO-K1 KCNQ1, FluxOR thallium flux fluorescence; stronger effect = higher value | Potassium voltage-gated channel subfamily KQT member 1 (Homo sapiens), P51787 | B-score at 10 µM | 310,000 tested, 1.3% active;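 active means compounds whose thallium flux B-score, printed positive for inhibition, exceeds three library SD while starting fluorescence stays within three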;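 further: channel opened by potassium depolarization with thallium stimulus after 20 min compound exposure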
KCNQ1 pot: potentiators or activators of KCNQ1 channel, primary screen, cell-based, thallium flux, high-throughput; 310,000 tested, 0.35% active; CHO-K1 KCNQ1, thallium flux FluxOR fluorescence; stronger effect = higher value; Potassium voltage-gated channel subfamily KQT member 1 (Homo sapiens), P51787; B-score at 10 µM;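 active means fluorescence ratio B-score, a plate-corrected score, at least three library SD, with initial intensity B-score within 5 SD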
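Assay system: CHO-K1 cells stably expressing KCNQ1; Medium: assay buffer with matched DMSO; Also added: K+/Tl+ depolarizing stimulus; Dosing: single dose; Timing: dye 90 min, compound 20 min, room temperature; Measured by: kinetic FluxOR thallium fluorescence, 10-s 1-Hz baseline, 110-s post-stimulus read; Read-out: peak-minus-minimum fluorescence over initial fluorescence, negative-control normalized, B-scored.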
KCNK9 inh conf: KCNK9 potassium channel inhibitors, confirmation, HEK293 cells, thallium flux, duplicate; shares compounds with KCNK9 inh; FluxOR thallium flux fluorescence; inhibition, % at 10 µM; 4,900 tested, 43% active;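 active means thallium signal inhibited by more than 5 SD of the compound-free buffer control wells, on both duplicate plates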
Kir21 sel: mouse Kir2.1 channel inhibition, confirmation, selectivity assay for KCNK9 modulator project, cell-based, HEK293, thallium flux. inhibition, % at 10 µM. shares compounds with KCNK9 inh. 4,900 tested, 4% active. Kir2.1 cells, FluxOR thallium flux fluorescence;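 active means thallium signal drop more than 5 SD beyond the mean of the no-compound control wells, seen in both duplicate plates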;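 further: signal is fluorescence rise after thallium addition divided by baseline fluorescence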
HEK293 Tl ctr: thallium flux in non-induced HEK293 cells, confirmation, counter-screen for KCNK9 inhibitor project, cell-based, second counter screen, non-induced KCNK9-HEK293; shares compounds with KCNK9 inh; inhibition, % at 10 µM; FluxOR thallium flux; 4,900 tested, 40% active;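 active means thallium signal drop beyond 5 SD of the untreated control mean, on both duplicate plates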
Of the large screens only hits and unclear results are named; the others gave an inactive call (follow-up assays come after a bar, where shown). Only some compounds are listed: those with a hit (about 4.1% of all), similar ones and a draw of the others.

Cc1nn(C(C)(C)C)c(OC(=O)c2ccc3c(c2)OCO3)c1Sc1ccccc1	none
CCc1sc(NC(=O)CN2CCC(C(N)=O)CC2)nc1-c1ccccc1	none (no result: KCC2 mod)
COC(=O)c1cn(CCOc2ccccc2F)c2ccccc12	KCNK9 inh -11 (no result: KCC2 mod) | KCNK9 inh conf 45% | Kir21 sel inactive | HEK293 Tl ctr 44%
N#CCSc1nc2c(c(=O)n1Cc1ccco1)C1(CCCC1)Cc1ccccc1-2	KCNK9 inh -14, KCNQ1 block 6 (no result: KCC2 mod) | KCNK9 inh conf 54% | Kir21 sel inactive | HEK293 Tl ctr 33%
Cc1csc(=O)n1CC(=O)OCc1cccc2ccccc12	none
CC1=CC2=NC(=O)/C(=C\c3cccn3CCOc3cc(C)ccc3C)C(=N)N2O1	KCNK9 inh -8.8 | KCNK9 inh conf 66% | Kir21 sel inactive | HEK293 Tl ctr 29%
O=C1c2ccncc2C(=O)N1Cc1cccc(Cl)c1	none
O=C(OCC(=O)N1CCc2ccccc21)c1cccc(S(=O)(=O)N2CCCc3ccccc32)c1	none | KCNK9 inh conf inactive | Kir21 sel inactive | HEK293 Tl ctr inactive
O=C(Nc1nccs1)C1CCN(S(=O)(=O)c2c(Cl)cccc2Cl)CC1	KCNK9 inh -15.8 | KCNK9 inh conf inactive | Kir21 sel inactive | HEK293 Tl ctr inactive
COc1ccccc1/C=C(/C(=O)OCC(=O)Nc1ccccc1C(C)C)c1ccccc1	KCNK9 inh -9.5 | KCNK9 inh conf 51% | Kir21 sel inactive | HEK293 Tl ctr 39%
COc1ccc(C(=O)/C=C/NCc2ccc(C)cc2)cc1	none (no result: KCC2 mod) | KCNK9 inh conf inactive | Kir21 sel inactive | HEK293 Tl ctr inactive
O=c1c2cc(N3CCOCC3)ccc2[nH]c(=S)n1Cc1ccc(Cl)cc1	none
CC(=O)/C=C\c1ccc(OC(=O)c2cccnc2)cc1	none (no result: KCC2 mod)
C=CC[C@@H](CC(=O)N(CCO)Cc1ccccc1)C(=O)N[C@H](COC(=O)[C@@H](CC=C)CC(=O)OC(C)(C)C)c1ccccc1	none (no result: hERG protect, KCC2 mod, KCNK9 inh, KCNQ1 block, KCNQ1 pot)
Cc1cccc(OCCNS(=O)(=O)c2ccc(Cl)cc2)c1	none (no result: hERG protect, KCC2 mod, KCNK9 inh, KCNQ1 block, KCNQ1 pot)
C=CCNC(=O)CSc1nnc(-c2ccccc2Br)n1-c1cccc(C(F)(F)F)c1	none
Cc1ccccc1NC(=O)COc1ccccc1C	none (no result: KCC2 mod)
Cc1c(/C=N/n2cnnc2)c2ccccc2n1CCOc1ccc(Cl)cc1	KCNK9 inh -8.2 (no result: KCC2 mod) | KCNK9 inh conf inactive | Kir21 sel inactive | HEK293 Tl ctr inactive
CC(C)(C)C(=O)Nc1ccccc1C(=O)OCC(=O)c1ccc2c(c1)OCCO2	KCNK9 inh -18 | KCNK9 inh conf 62% | Kir21 sel inactive | HEK293 Tl ctr 32%
CCN(CC)S(=O)(=O)c1ccc(N2CCOCC2)c(NC(=O)c2ccc3ccccc3c2)c1	KCNK9 inh -9.89 | KCNK9 inh conf inactive | Kir21 sel inactive | HEK293 Tl ctr 27.5%
CN(C)/C=N/c1nc(-c2ccc3ccccc3c2)cs1	none (no result: KCC2 mod) | KCNK9 inh conf inactive | Kir21 sel inactive | HEK293 Tl ctr inactive
CCCCSc1nnc2n(CCc3ccccc3)c(=O)c3c4c(sc3n12)COC(C)(C)C4	none | KCNK9 inh conf inactive | Kir21 sel inactive | HEK293 Tl ctr inactive

Screening results from PubChem.
